Results published in ChEMBL document CHEMBL1949587 (Bioorg Med Chem, 2012).
Activity calls are given as the source filed them. The rule behind the calls is not given here.

Tests used:
T47D = experiment: Antiproliferative activity against human T47D cells assessed as cell growth inhibition; assay type: cell-based
[1] = Clearance in mouse liver microsome at 5 uM after 60 mins by LC-MS/MS analysis; assay type: ADME; conditions: liver microsomes, read-out: CLH
In short: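 Test compound at 5 µM incubated with mouse liver microsomes, 1.0 mg protein/mL, in 50 mM potassium phosphate pH 7.4 at 37 °C. Started by adding NADPH generating system (glucose 6-phosphate 3.2 mM, β-NADP 2.6 mM, MgCl2 6.5 mM). Substrate depletion measured against internal standard. Intrinsic clearance is the first-order decay constant normalized to protein.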

[2] = target: Tyrosine-protein kinase Lyn (Homo sapiens, UniProt P07948); experiment: Inhibition of Lyn
Sequence of Tyrosine-protein kinase Lyn (P07948 whole entry): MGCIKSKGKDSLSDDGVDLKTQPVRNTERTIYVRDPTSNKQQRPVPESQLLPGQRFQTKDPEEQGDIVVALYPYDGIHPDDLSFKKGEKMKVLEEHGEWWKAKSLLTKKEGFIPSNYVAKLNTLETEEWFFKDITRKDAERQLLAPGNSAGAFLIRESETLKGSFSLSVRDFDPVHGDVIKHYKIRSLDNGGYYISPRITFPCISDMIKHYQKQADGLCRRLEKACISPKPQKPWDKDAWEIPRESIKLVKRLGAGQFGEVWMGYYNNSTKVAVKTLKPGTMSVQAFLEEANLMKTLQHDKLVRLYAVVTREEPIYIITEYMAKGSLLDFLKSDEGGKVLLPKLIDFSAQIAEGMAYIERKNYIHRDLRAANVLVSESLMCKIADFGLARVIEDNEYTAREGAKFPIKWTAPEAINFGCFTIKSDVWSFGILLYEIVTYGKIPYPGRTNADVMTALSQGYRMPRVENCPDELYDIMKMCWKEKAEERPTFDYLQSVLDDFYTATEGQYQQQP

Calu-6 [3] = experiment: Antitumor activity against human Calu6 cells xenografted in po dosed BALB/c mouse assessed as tumor growth inhibition administered qd for 11 days; assay type: functional; conditions: for ED50: Calu-6, po, 264 h
In short: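 Calu-6 cells in Hanks' balanced salt solution, 5.0 × 10⁶ per mouse, implanted s.c. in flank of female Balb/c nude mice. Once tumors reached 150 mm³, oral dosing once daily for 11 days. Tumor volume = 1/2 × long × short² diameter; growth inhibition from volume change in treated versus control group.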

[4] = target: Glycogen synthase kinase-3 beta (Homo sapiens, UniProt P49841); experiment: Inhibition of GSK3-beta
Sequence of Glycogen synthase kinase-3 beta (P49841 whole entry): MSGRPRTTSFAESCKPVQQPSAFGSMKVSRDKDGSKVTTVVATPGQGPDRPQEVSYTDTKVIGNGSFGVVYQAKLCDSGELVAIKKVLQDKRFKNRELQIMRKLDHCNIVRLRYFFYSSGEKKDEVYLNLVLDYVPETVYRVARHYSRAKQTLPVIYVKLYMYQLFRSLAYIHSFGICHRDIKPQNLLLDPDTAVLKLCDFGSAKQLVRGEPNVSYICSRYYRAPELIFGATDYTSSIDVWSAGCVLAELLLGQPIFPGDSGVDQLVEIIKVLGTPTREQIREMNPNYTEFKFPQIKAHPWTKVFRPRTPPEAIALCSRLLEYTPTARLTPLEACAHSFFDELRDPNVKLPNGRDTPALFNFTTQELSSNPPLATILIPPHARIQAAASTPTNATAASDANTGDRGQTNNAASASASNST

[5] = Oral bioavailability in nude mouse at 10 mg/kg by LC-MS/MS analysis; assay type: ADME, organism-based; conditions: in vivo
In short: (§1)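 Female nude mice given single oral dose in DMSO/Cremophor EL/1% Tween 80 (1:1:8 v/v/v) by stomach sonde. Blood taken at 30 min, 1, 2, 4, 7 and 24 h (n = 2/time point). Plasma precipitated with CH3CN/MeOH plus internal standard, filtered, measured by LC-MS/MS (LLOQ 20 ng/mL). Parameters by non-compartmental analysis; CL given as CL/F.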

CWR22R = experiment: Antiproliferative activity against human 22Rv1 cells assessed as cell growth inhibition; assay type: cell-based
DU-145 = experiment: Antiproliferative activity against human DU145 cells assessed as cell growth inhibition; assay type: cell-based
WiDr = experiment: Antiproliferative activity against human WiDr cells assessed as cell growth inhibition; assay type: cell-based
[6] = target: Protein-tyrosine kinase 6 (Homo sapiens, UniProt Q13882); experiment: Inhibition of BRK
Sequence of Protein-tyrosine kinase 6 (Q13882 whole entry): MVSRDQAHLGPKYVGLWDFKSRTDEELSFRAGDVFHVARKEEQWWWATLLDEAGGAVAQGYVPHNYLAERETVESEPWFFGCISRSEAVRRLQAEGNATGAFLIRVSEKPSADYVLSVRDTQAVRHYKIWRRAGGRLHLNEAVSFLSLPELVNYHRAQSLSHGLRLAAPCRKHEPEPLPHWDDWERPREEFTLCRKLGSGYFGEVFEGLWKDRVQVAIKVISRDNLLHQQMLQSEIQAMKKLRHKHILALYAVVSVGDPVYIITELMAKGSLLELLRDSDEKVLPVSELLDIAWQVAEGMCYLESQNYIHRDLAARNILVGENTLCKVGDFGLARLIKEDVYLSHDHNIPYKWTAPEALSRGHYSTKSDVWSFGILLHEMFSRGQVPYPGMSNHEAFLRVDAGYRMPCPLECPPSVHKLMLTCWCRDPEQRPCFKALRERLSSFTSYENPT

COLO 205 = experiment: Antiproliferative activity against human COLO205 cells assessed as cell growth inhibition; assay type: cell-based
[7] = Apparent oral clearance in nude mouse at 30 mg/kg, po by LC-MS/MS analysis; assay type: ADME, organism-based; set-up: dose 30 mg/kg, route oral; conditions: in vivo; in short: as §1
[8] = target: Cyclin-dependent kinase 1 (Homo sapiens, UniProt P06493); experiment: Inhibition of CDK1
Sequence of Cyclin-dependent kinase 1 (P06493 whole entry): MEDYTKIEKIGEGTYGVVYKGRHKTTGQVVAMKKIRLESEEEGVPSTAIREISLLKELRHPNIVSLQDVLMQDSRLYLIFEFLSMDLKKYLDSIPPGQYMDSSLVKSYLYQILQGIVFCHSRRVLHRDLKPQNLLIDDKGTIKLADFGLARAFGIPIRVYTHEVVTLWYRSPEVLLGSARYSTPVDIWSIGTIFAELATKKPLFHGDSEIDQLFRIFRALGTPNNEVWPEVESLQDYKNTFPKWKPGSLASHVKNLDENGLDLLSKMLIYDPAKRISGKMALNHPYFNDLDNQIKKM

HUVEC [9] = experiment: Antiangiogenic activity in HUVEC co-cultured with fibroblasts assessed as inhibition of capillary-like tube formation at 4 uM after 11 days by microscopic staining method relative to control; assay type: functional; conditions: Homo sapiens, 264 h
In short: (§2)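 Commercial co-culture kit of HUVEC and fibroblasts, given compound at final 4 or 20 μM and held at 37 °C, 5% CO₂ for 11 days. Tubes fixed with 70% ethanol and stained for CD31, then photographed under a microscope. Tube area quantified by image analysis and inhibition calculated against control taken as 100%.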

IGROV-1 = experiment: Antiproliferative activity against human IGROV1 cells assessed as cell growth inhibition; assay type: cell-based
Focal adhesion kinase 1 = Focal adhesion kinase 1 (Homo sapiens, UniProt Q05397); experiment: Inhibition of FAK
Sequence of Focal adhesion kinase 1 (Q05397 whole entry): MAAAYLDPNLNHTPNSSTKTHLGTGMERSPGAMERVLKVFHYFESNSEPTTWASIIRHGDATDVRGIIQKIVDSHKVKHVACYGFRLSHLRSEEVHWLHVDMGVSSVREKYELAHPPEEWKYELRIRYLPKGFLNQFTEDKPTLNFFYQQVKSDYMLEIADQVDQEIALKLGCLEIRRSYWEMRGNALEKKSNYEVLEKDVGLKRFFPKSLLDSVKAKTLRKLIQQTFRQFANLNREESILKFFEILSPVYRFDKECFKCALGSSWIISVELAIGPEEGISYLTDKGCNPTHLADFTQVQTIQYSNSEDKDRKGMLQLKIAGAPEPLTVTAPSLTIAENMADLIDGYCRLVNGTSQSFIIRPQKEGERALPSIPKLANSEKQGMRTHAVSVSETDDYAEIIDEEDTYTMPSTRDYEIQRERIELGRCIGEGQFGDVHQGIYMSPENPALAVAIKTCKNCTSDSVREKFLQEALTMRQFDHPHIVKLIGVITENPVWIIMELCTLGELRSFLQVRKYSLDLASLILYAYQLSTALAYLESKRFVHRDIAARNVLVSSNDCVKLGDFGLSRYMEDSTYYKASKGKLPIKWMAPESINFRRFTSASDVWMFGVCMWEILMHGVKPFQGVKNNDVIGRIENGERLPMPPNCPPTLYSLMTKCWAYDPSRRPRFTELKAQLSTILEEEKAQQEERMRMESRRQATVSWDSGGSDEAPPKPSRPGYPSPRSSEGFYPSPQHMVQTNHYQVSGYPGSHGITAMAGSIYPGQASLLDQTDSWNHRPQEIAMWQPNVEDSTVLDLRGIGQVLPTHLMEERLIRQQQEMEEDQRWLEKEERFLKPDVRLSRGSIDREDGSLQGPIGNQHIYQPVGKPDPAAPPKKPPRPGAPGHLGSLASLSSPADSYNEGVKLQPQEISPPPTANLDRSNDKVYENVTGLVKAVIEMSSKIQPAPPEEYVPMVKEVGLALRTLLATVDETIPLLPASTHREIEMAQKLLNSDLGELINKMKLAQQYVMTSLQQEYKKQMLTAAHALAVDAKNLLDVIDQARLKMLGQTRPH

HUVEC [10] = experiment: Antiangiogenic activity in HUVEC co-cultured with fibroblasts assessed as inhibition of capillary-like tube formation at 20 uM after 11 days by microscopic staining method relative to control; assay type: functional; conditions: Homo sapiens, 264 h; in short: as §2
[11] = Antiproliferative activity against human KPL4 cells assessed as cell growth inhibition; assay type: cell-based
[12] = target: Cyclin-dependent kinase 2 (Homo sapiens, UniProt P24941); experiment: Inhibition of CDK2
MDA-MB-231 = experiment: Antiproliferative activity against human MDA-MB-231 cells assessed as cell growth inhibition; assay type: cell-based
[13] = target: Leukocyte tyrosine kinase receptor (Homo sapiens, UniProt P29376); experiment: Inhibition of LTK
HCT-15 = experiment: Antiproliferative activity against human HCT15 cells assessed as cell growth inhibition; assay type: cell-based
[14] = target: Tyrosine-protein kinase Yes (Homo sapiens, UniProt P07947); experiment: Inhibition of YES
[15] = Antiproliferative activity against human MDA-MB-435S cells assessed as cell growth inhibition; assay type: cell-based
[16] = target: Vascular endothelial growth factor receptor 2 (Homo sapiens, UniProt P35968); experiment: Inhibition of VEGFR2
Sequence of Vascular endothelial growth factor receptor 2 (P35968 whole entry): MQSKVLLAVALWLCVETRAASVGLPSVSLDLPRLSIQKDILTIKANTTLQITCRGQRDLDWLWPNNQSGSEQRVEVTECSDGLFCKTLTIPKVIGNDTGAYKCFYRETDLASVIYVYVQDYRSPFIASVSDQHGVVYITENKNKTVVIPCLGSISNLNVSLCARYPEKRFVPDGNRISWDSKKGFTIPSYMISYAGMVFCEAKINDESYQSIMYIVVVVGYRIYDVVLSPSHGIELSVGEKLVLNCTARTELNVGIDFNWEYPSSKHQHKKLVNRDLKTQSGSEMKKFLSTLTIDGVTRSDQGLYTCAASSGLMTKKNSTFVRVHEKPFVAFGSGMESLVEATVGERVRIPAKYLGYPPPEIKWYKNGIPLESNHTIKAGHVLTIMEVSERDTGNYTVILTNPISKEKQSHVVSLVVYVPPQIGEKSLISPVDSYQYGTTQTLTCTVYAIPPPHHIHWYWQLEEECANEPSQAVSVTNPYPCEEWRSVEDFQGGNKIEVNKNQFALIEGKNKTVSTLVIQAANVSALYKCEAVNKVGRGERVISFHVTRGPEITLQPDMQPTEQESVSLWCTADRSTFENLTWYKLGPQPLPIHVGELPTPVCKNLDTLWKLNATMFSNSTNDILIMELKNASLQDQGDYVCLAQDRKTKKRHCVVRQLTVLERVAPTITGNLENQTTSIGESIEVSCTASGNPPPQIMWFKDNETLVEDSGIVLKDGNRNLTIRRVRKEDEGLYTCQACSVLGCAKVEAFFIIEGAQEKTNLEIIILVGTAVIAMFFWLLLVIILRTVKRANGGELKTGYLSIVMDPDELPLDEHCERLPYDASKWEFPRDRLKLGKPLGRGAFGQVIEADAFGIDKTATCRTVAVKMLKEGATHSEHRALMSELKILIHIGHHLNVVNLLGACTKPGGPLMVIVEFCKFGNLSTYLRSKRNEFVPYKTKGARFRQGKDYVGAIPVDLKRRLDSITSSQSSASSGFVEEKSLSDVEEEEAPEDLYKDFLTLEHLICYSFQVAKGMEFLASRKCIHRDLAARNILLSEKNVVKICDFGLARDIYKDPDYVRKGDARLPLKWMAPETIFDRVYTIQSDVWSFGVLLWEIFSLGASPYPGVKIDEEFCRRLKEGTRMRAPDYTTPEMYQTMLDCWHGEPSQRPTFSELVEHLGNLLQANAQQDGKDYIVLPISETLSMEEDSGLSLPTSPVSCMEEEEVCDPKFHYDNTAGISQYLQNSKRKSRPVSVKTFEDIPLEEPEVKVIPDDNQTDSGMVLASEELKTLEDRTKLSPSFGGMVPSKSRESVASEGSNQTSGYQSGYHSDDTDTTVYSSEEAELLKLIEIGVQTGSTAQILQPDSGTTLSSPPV

Mus musculus = experiment: Toxicity in human Calu6 cells xenografted BALB/c mouse assessed as body weight change at 1 to 10 mg/kg, po qd for 11 days; assay type: organism-based, Calu-6; set-up: dose 1-10 mg/kg, route oral; conditions: in vivo, 264 h
In short: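 Calu-6 xenografts (5.0 × 10⁶ cells s.c., female Balb/c nude mice). Once tumors reached 150 mm³, oral dosing once daily for 11 days at 1, 3 and 10 mg/kg. Body weight change recorded as percent over the treatment period.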

K562 = experiment: Antiproliferative activity against human K562 cells assessed as cell growth inhibition; assay type: cell-based
Ephrin type-A receptor 2 = Ephrin type-A receptor 2 (Homo sapiens, UniProt P29317); experiment: Inhibition of EPHA2
Sequence of Ephrin type-A receptor 2 (P29317 whole entry, the tested form may be a part): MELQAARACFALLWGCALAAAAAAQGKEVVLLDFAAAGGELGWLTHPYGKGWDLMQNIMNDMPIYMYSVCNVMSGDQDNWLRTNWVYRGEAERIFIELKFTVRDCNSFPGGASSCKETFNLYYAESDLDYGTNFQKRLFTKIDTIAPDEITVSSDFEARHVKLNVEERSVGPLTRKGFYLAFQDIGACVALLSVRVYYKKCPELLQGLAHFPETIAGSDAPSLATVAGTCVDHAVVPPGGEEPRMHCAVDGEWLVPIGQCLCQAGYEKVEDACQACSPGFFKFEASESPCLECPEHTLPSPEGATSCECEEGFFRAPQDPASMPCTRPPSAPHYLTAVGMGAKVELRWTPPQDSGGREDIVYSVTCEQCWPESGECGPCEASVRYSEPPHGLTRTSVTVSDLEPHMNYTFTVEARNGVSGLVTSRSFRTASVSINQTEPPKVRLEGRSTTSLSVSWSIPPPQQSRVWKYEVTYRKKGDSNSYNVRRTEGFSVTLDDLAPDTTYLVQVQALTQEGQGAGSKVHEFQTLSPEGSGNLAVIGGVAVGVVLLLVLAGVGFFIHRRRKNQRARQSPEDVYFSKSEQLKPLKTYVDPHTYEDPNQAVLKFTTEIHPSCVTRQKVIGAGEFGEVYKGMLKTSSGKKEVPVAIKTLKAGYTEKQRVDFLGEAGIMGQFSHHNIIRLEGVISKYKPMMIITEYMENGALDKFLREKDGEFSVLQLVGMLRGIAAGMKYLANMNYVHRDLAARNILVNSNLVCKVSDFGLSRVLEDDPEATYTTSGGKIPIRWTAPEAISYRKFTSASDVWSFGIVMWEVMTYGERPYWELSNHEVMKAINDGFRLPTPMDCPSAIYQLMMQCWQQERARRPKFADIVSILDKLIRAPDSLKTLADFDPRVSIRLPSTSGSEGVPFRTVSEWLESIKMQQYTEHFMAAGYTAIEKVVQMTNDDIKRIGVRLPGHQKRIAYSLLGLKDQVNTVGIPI

[17] = target: Epithelial discoidin domain-containing receptor 1 (Homo sapiens, UniProt Q08345); experiment: Inhibition of DDR1
[18] = Oral bioavailability in nude mouse at 30 mg/kg by LC-MS/MS analysis; assay type: ADME, organism-based; conditions: in vivo; in short: as §1
Calu-6 [19] = experiment: Antitumor activity against human Calu6 cells xenografted in BALB/c mouse assessed as tumor growth inhibition at 150 mg/kg, po qd for 11 days; assay type: functional, organism-based; set-up: dose 150 mg/kg
In short: (§3)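 Female Balb/c nude mice carried s.c. flank Calu-6 xenografts, 5.0×10⁶ cells in Hanks' solution. At 200 mm³, mice were randomized into 4 groups (n = 5): vehicle, 150 mg/kg, sunitinib 80 mg/kg, or both. Each group dosed orally once daily for 11 days. Volume = 1/2 × long × short². Inhibition from volume change against control.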

Calu-6 [20] = experiment: Antitumor activity against human Calu6 cells xenografted in BALB/c mouse assessed as tumor growth inhibition at 150 mg/kg, po qd for 11 days in presence of sunitinib; assay type: functional, organism-based; set-up: dose 150 mg/kg; in short: as §3

For `COc1ccc(C(=O)NC[C@H](O)CO)cc1/C=C/c1ccc(Cl)cc1`, the IC50 (T47D) was 7.2 µM, the microsomal CLint at 5 µM [1] was 12 µL/min/mg and the IC50 [2] was > 50 µM. The TGI (Calu-6 [3]) was “Dose-dependent effect”, the ED50 (Calu-6 [3]) was 2.3 mg/kg and the IC50 [4] was > 50 µM. It also gave a bioavailability [5] of 90%, an IC50 (CWR22R) of 21 µM and an IC50 (DU-145) of 23 µM. The IC50 (WiDr) was 15 µM, the IC50 [6] was > 50 µM and the IC50 (COLO 205) was 18 µM. For the same molecule, the CL/F [7] was 5.6 mL/min/kg, the IC50 [8] was > 50 µM and the inhibition at 4 µM (HUVEC [9]) was 41%. For the same molecule, the IC50 (IGROV-1) was 1.4 µM, the IC50 (Focal adhesion kinase 1) was > 50 µM and the inhibition at 20 µM (HUVEC [10]) was 93%. For the same molecule, the IC50 [11] was 15 µM, the IC50 [12] was > 50 µM and the IC50 (MDA-MB-231) was 38 µM. The IC50 [13] was > 50 µM, the IC50 (HCT-15) was 29 µM and the IC50 [14] was > 50 µM. The IC50 [15] was 69 µM, the IC50 [16] was > 50 µM and the Activity (Mus musculus) was “Non-toxic”. The IC50 (K562) was 36 µM, the IC50 (Ephrin type-A receptor 2) was > 50 µM and the IC50 [17] was > 50 µM.
In the case of `COc1ccc(C(=O)NC[C@@H](O)CO)cc1/C=C/c1ccc(Cl)cc1`, the IC50 (T47D) is reported as 4.5 µM, the microsomal CLint at 5 µM [1] is reported as 7 µL/min/mg and the IC50 [2] is reported as > 50 µM. The TGI (Calu-6 [3]) was “Dose-dependent effect”, the ED50 (Calu-6 [3]) was 3.2 mg/kg and the IC50 [4] was > 50 µM. The bioavailability [18] was 100%, the IC50 (CWR22R) was 8.6 µM and the IC50 (DU-145) was 5.3 µM. For the same molecule, the IC50 (WiDr) was 7 µM, the IC50 [6] was > 50 µM and the IC50 (COLO 205) was 18 µM. For the same molecule, the CL/F [7] was 5.8 mL/min/kg, the IC50 [8] was > 50 µM and the TGI (Calu-6 [19]) was “Active”. The inhibition at 4 µM (HUVEC [9]) was 38%, the IC50 (IGROV-1) was 0.92 µM and the IC50 (Focal adhesion kinase 1) was > 50 µM. For the same molecule, the inhibition at 20 µM (HUVEC [10]) was 86%, the IC50 [11] was 4.9 µM and the IC50 [12] was > 50 µM. For the same molecule, the IC50 (MDA-MB-231) was 39 µM, the IC50 [13] was > 50 µM and the IC50 (HCT-15) was 20 µM. For the same molecule, the IC50 [14] was > 50 µM, the IC50 [15] was 74 µM and the IC50 [16] was > 50 µM. For the same molecule, the Activity (Mus musculus) was “Non-toxic”, the IC50 (K562) was 29 µM and the IC50 (Ephrin type-A receptor 2) was > 50 µM. For the same molecule, the TGI (Calu-6 [20]) was “Active” and the IC50 [17] was > 50 µM.
